Screening results as filed in PubChem.
This is a sample that favours compounds with a hit; in the whole collection about 6.4% have one here.
Fibroblast inh – blocks proliferation of human lung fibroblasts; LL 47 human lung fibroblast viability, ATP luminescence; active compounds read low; viability, % at 10 µM; hit rate 1.1% among 85,000; AID 719;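 active means viability at or below 50% in the single dose screen; inactive means viability above 50%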;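 further: compound exposure lasted 72 h before the ATP readout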
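Material: human lung fibroblast line LL 47, low passage; Evaluation: viability percentage against median untreated-cell control; Buffer or medium: 15% FBS in IMEM; Incubation: 72 h compound exposure at 37 °C after overnight plating; Dosing: 0.1% DMSO in all compound wells; Measured by: CellTiter-Glo luminescence.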
HUVEC inhibit – inhibitors of human endothelial cell proliferation; hit rate 1.1% among 86,000; viability, % at 10 µM (by protocol); HUVEC proliferation, CellTiter-Glo luminescence, 72 h; active compounds read low;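 active means viability at or below 30%; inactive means viability above 30%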
E coli WT exp – blocks growth of wild type E. coli BW25113; AID 710; OD600 absorbance; hit rate 0.15% among 98,000; growth inhibition, % at 100 µM;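 active means growth inhibition above about 50% at one test dose, limit read from the data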;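 further: growth measured after 20 h incubation at 37 °C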
H69AR inhibit – blocks growth of human H69AR lung tumor cells; H69AR lung tumor viability, ATP luminescence, 72 h; active compounds read low; AID 598; hit rate 6% among 85,000; viability, % at 10 µM;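 active means viability at or below 40%; inactive means viability above 40%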;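 further: multidrug resistant small cell line overexpressing MRP-1 efflux transporter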
Jurkat viability – cytotoxicity toward Jurkat cells. Jurkat E6.1 viability, ATP luminescence, 48 h. inhibition, % at 4 µM. hit rate 1.2% among 56,000. AID 463;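 active means inhibition above the mean inhibition of all tested compounds plus 3 SD, cut at about 28% in these data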
tolC growth inh – E. coli tolC mutant growth inhibition; growth inhibition, % at 10 µM (by protocol); E. coli BW25113 tolC mutant growth, OD615; AID 573; hit rate 2.2% among 65,000;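 active means growth inhibition at or above a cutoff equal to the mean over every tested compound plus 3 SD, cut at about 60% in these data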;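 further: growth measured after 20 h incubation at 37 °C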
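Material: E. coli BW25113 ΔtolC::kan, tolC deletion mutant strain. Measure: percent growth inhibition. Schedule: 37 °C, 20 h exposure. Doses: single-point testing at 10 µM. Signal: A615 absorbance measurement. Buffer or medium: kanamycin-containing LB broth (50 µg/mL).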
Hits are given with their value; - = inactive; . = no result shown.

SMILES	Fibroblast inh	HUVEC inhibit	E coli WT exp	H69AR inhibit	Jurkat viability	tolC growth inh
Cc1ccc(C(=O)COC(=O)CCC(=O)Nc2cc(Cl)ccc2Cl)cc1[N+](=O)[O-]	.	.	-	.	.	.
COc1ccc(O)c(C(=O)CC(=O)c2ccc(F)cc2)c1	.	.	-	.	-	100
OCc1cn(-c2ccccc2)nc1-c1ccc(-c2nn(-c3ccccc3)cc2CO)cc1	-	-	-	-	.	-
COc1nc(-c2ccncc2)nc2ccccc12	-	-	-	-	.	.
COc1cc(C(=O)Nc2cc(-c3ccccc3)[nH]n2)cc(OC)c1OC	-	-	.	25.4	-	-
CCOC(=O)c1ccccc1NC(=O)c1ccc(N(C)S(C)(=O)=O)cc1	-	-	-	27	-	-
CSc1ccc(S(=O)(=O)Nc2ccc(N3CCOCC3)c(Cl)c2)cc1	-	-	-	-	-	100
O=C(CSc1ncn[nH]1)c1ccccc1	-	-	-	-	-	-
CCc1nnc(NC(=O)CSc2nc3cccnc3n2C2CCCCC2)s1	-	-	-	-	29.4	-
O=c1c2ccccc2nc(-c2cccc(Cl)c2)n1O	-	-	-	23	-	-
Cc1cccc(C)c1NC(=O)Cn1c(CN2CCCCC2)nc2ccccc2c1=O	-	-	.	-	.	.
Cc1cc(Oc2ccccc2)nc2ccc(O)cc12	.	.	-	.	-	-
O=C(NCCc1c[nH]c2ccccc12)c1cc2sccc2n1Cc1ccccc1	-	-	-	-	.	.
Cc1ccc(-c2nn(-c3ccccc3)cc2CSC(=N)N)cc1	.	.	98.0	.	.	.
COc1ccc(OC)c(C(=O)CSc2nnc(-c3ccc(OC)c(OC)c3)o2)c1	30	-	-	-	-	-
Cc1ccc(C2(C(F)(F)F)NC(=O)N3CCN=C3S2)cc1 (centres undefined)	-	-	-	22	-	-
COC(=O)c1ccc(CSc2nc3c(cnn3-c3ccc(C)cc3)c(=O)[nH]2)o1	-	29.0	.	20.1	-	-
CC(=O)c1cc(-c2ccccc2)n(CC(=O)N2CCN(C3CCCC3)CC2)c1C	-	-	-	-	-	-
O=C(Oc1ccccc1)c1cc2ccccc2o1	-	-	-	-	-	71
O=C1/C(=C\c2ccc3ccccc3c2)CCCc2ccccc21	-	-	.	17.1	.	.
COC(=O)c1sccc1NC(=O)c1ccc2c(c1)OCO2	29	-	-	39	.	-
Cc1ccc(C)c(NC(=O)c2nnn(Cc3ccccc3)c2N)c1	-	-	-	-	-	-
C=CCN1C(=O)C2(NNc3ccccc3O2)c2ccccc21 (centres undefined)	-	22.8	-	12.7	.	.
Cc1cc(C)c(C)c(C(=O)CSc2nnc(-c3ccc4[nH]c(C)c(C)c4c3)o2)c1C	44	-	.	8.7	.	.
CC(C(=O)NCc1ccco1)n1nc(-c2ccccc2)c2cc(Cl)ccc21 (centres undefined)	-	-	-	35.2	-	-
SMILES	Fibroblast inh	HUVEC inhibit	E coli WT exp	H69AR inhibit	Jurkat viability	tolC growth inh
COc1cccc(Nc2nc(NCC3CCCO3)c3ccccc3n2)c1 (centres undefined)	23	-	-	-	.	.
CCN(c1ccccc1)S(=O)(=O)c1ccc(N)c(OC)c1	-	-	-	17	.	.
CC(C)CC(NS(=O)(=O)c1ccc2c(c1)oc(=O)n2C)C(=O)N1CC=C(c2ccccc2)CC1 (centres undefined)	-	-	-	-	-	-
COCCOC(=O)c1c(C)nc(SCC(=O)Nc2cccc3ccccc23)c(C#N)c1-c1ccco1	-	-	-	11	.	.
Cc1ccccc1CSCCNC(=O)CSCc1ccc([N+](=O)[O-])cc1	.	.	-	.	.	.
c1cc2c3c(cccc3c1)NC1(CCCCC1)N2	-	-	-	-	.	.
CCn1c(=N)n(CC(=O)c2ccc(OC)c(OC)c2)c2ccccc21	.	.	-	.	.	.
C=CCn1c(SCc2c(C)noc2C)nc2sc3c(c2c1=O)CCCC3	-	-	-	28	.	.
CCc1ccc2[nH]c(=O)c(CN(CCCN3CCOCC3)C(=O)Nc3ccc(Cl)cc3)cc2c1	-	27.9	-	26.6	-	-
CNC(=O)CSc1nnnn1CCCOC	-	-	-	-	-	-
O=C(C1CCN(c2nnc(-n3cccc3)s2)CC1)N1CCN(c2cccc(C(F)(F)F)c2)CC1	-	-	-	-	-	-
O=c1[nH]n(-c2ccc(Cl)cc2)c2ncccc12	.	.	-	.	.	.
